{"source": "ChEMBL document CHEMBL5214894", "about": "“Biosynthetic Interrogation of Soil Metagenomes Reveals Metamarin, an Uncommon Cyclomarin Congener with Activity against Mycobacterium tuberculosis” (J Nat Prod, 2021)", "key": {"[1]": {"tested_on": "Mycobacterium tuberculosis", "assay": "Antimycobacterial activity against Mycobacterium tuberculosis H37Rv assessed as bacterial growth inhibition incubated for 6 days by Alamar blue staining based assay", "type": "functional", "conditions": "144 h, time 6 day", "how_it_was_run": "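Strains passaged at 37 °C in 7H9 with OADC, 0.2% glycerol and 0.02% tyloxapol to OD600 0.5–0.7, then diluted to OD600 0.005. Final test range 5 to 0.009 μg/mL. Rifampicin control. Incubated 6 days at 37 °C with 5% CO2. Tween 80 and Alamar Blue then added for 24 h. Absorbance read at 570 nm, normalized to 600 nm.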"}, "[2]": {"tested_on": "Mycolicibacterium smegmatis", "assay": "Antibacterial activity against Mycobacterium smegmatis mc2 155 assessed as bacterial growth inhibition incubated for 48 hrs Alamar blue staining based assay", "type": "functional", "how_it_was_run": "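Culture grown 48 h at 37 °C, shaken in 7H9 with 0.2% glucose, 0.2% glycerol and 0.05% tyloxapol, then diluted to OD600 0.005. Added 1:1 to 2-fold serial dilutions, final 128 to 0.5 μg/mL. Rifampicin control. Static 48 h at 37 °C, then Alamar Blue for 24 h more. Wells staying blue by eye counted as inhibitory.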"}, "[3]": {"target": "ATP-dependent Clp protease ATP-binding subunit ClpC1 (Mycobacterium tuberculosis) (UniProt P9WPC9)", "sequence (P9WPC9 whole entry)": "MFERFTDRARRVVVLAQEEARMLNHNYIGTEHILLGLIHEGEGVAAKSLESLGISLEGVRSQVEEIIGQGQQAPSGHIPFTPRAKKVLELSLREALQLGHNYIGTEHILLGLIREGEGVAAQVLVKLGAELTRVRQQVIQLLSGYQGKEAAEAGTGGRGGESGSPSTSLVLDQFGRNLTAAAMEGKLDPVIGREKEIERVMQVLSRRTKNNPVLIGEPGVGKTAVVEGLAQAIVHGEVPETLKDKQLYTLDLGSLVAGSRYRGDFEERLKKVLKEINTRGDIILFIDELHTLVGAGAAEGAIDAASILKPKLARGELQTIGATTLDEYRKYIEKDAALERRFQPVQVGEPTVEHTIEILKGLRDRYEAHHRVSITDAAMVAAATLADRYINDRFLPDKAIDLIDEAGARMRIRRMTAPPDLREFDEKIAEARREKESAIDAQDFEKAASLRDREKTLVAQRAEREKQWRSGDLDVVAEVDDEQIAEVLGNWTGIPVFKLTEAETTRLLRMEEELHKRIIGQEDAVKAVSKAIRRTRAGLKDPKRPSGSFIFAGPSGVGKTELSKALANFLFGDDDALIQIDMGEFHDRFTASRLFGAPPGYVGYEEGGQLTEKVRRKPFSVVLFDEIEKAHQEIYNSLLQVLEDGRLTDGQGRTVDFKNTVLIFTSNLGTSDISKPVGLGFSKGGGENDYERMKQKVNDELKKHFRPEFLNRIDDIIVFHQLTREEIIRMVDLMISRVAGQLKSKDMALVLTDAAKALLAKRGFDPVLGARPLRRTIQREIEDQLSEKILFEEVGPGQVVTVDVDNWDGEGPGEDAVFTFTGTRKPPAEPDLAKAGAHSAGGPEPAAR", "assay": "Induction of Mycobacterium tuberculosis H37Rv CIpc1 ATPase activity expressed in Escherichia coli BL21 (DE3) cells at 10 uM incubated for 1 hr by Biomol Green Reagent based assay", "how_it_was_run": "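His-tagged ClpC1, cloned from H37Rv DNA into pET28c and purified by Ni-NTA. Assay in 100 mM Tris, 200 mM KCl, 8 mM MgCl2, pH 7.5, with 1 μM ClpC1 and 100 μM ATP. Compound in DMSO at 0.1, 1.0 and 10 μM final. Incubated 1 h at 37 °C. Released phosphate detected with BIOMOL Green at OD620. Three independent experiments.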"}, "[4]": {"tested_on": "Mycobacterium tuberculosis", "assay": "Induction of Mycobacterium tuberculosis CIpc1/P1/P2 proteolytic activity at 0.1 to 10 uM incubated upto 45 mins by FITC-casein fluorescence based assay", "conditions": "dose 0.1-10 µM", "how_it_was_run": "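FITC-casein 0.3 μM degraded by 1 μM ClpC1 with 2 μM ClpP1/P2 and 2 mM ATP. Buffer 100 mM Tris, 200 mM KCl, 8 mM MgCl2, pH 7.5. Compound in DMSO at 0.1, 1.0 and 10 μM. Change in fluorescence tracked relative to initial, which was set to 100. Triplicate.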"}, "[5]": {"tested_on": "Micrococcus luteus", "assay": "Antibacterial activity against Micrococcus luteus NRRL B-1018 assessed as inhibition of bacterial growth incubated for 16 hrs by broth micro dilution analysis", "type": "functional", "how_it_was_run": "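Broth microdilution in LB, triplicate. Overnight culture diluted 5000-fold; 100 μL added to 100 μL LB holding 2-fold serial dilutions, final 128 to 0.5 μg/mL. Rifampicin control. Static incubation at 37 °C for 16 h. MIC taken as the lowest concentration with no visible growth.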"}}, "note": "Active and inactive are the calls of the source. No cut-off for these calls is given here."}
{"compound": "C=CC(C)(C)n1cc(C(O)C2NC(=O)[C@H](C(C)C)NC(=O)[C@H](CC(C)C)N(C)C(=O)[C@H](C(C)C)NC(=O)C(C(OC)c3ccccc3)NC(=O)[C@H](C(C)C)NC(=O)C(CC(C)CO)N(C)C2=O)c2ccccc21", "note": "(stereo not given in full)", "values": [{"measurement": "MIC", "setting": "[1]", "result": 0.16, "unit": "µg/mL"}, {"measurement": "MIC", "setting": "[2]", "result": 16, "unit": "µg/mL"}, {"measurement": "Activity", "setting": "[3]", "result": "Active"}, {"measurement": "Activity", "setting": "[4]", "result": "Active"}, {"measurement": "MIC", "setting": "[5]", "result": 8, "unit": "µg/mL"}]}
